Results gathered from unrelated publications.
Lines come from different studies, so protocols differ.
Target: Acetylcholinesterase (ache, Electrophorus electricus, UniProt O42275)
Read-out: enzyme activity
Action: inhibitor
Method: Ellman

C#CCN(C)c1nc(NCCCCC2CCN(Cc3ccccc3)CC2)c(C#N)cc1C#N — IC50: 0.00074 µM
C#CCNC(=O)c1cc2ccc(N(CC)CC)cc2oc1=O — IC50 (pH 7.6): > 50 µM
CC=C1[C@H]2C=C(C)C[C@]1(N)c1cc(OCCCC)c(=O)[nH]c1C2 — IC50: 110 µM
Cc1c(C(=O)[C@H]2[C@H](c3cn(C)c4ccccc34)[C@H]3CSCN3[C@]23C(=O)Nc2cc(Cl)ccc23)cnn1-c1ccccc1 — IC50: > 100 µM
O=C(NNS(=O)(=O)c1ccc(Br)cc1)C(=O)NNS(=O)(=O)c1ccc(Br)cc1 — IC50 (with preincubation): 3.28 µM
CC=C1[C@H]2C=C(C)C[C@]1(N)c1cc(C)c(=O)[nH]c1C2 — IC50: 0.35 µM
Cc1c(C(=O)[C@H]2[C@H](c3c[nH]c4ccccc34)[C@H]3CCCN3[C@]23C(=O)Nc2cc(Cl)ccc23)cnn1-c1ccccc1 — IC50: > 100 µM
CC=C1[C@H]2C=C(C)C[C@]1(N)c1ccc(OC)nc1C2 — IC50: 3.67 µM
CC1(C)O[C@H]2CC(=O)OC[C@]23[C@H]2CC[C@@]4(C)[C@H](c5ccoc5)OC(=O)[C@H]5O[C@]54[C@]2(C)C(=O)C[C@@H]13 — IC50: 1060 µM
Cc1c(C(=O)[C@H]2[C@H](c3c[nH]c4ccc(Br)cc34)CN(C)[C@]23C(=O)Nc2cc(Cl)ccc23)cnn1-c1ccccc1 — IC50: 27.8 µM
CCOc1ccc(C=NNC(=S)NCC(=O)c2ccccc2O)cc1 — IC50: 420 µM
COP(=O)(OC)OC(C)=C1CCOC1=O — IC50 (pH 8): > 1000 µM
CC=C1[C@H]2C=C(C)C[C@]1(N)c1cc(F)c(=O)[nH]c1C2 — IC50: 1.23 µM
Cc1c(C(=O)[C@H]2[C@H](c3c[nH]c4ccccc34)[C@H]3CSCN3[C@]23C(=O)Nc2cc(Cl)ccc23)cnn1-c1ccccc1 — IC50: > 100 µM
CC=C1[C@H]2C=C(C)C[C@]1(N)c1cc(O)c(=O)[nH]c1C2 — IC50: 0.53 µM
O=C(NCC1CCN(Cc2ccccc2)CC1)c1cc2ccccc2o1 — IC50: 30 µM
C#CCN(C)c1nc(NCCCC2CCN(Cc3ccccc3)CC2)c(C#N)cc1C#N — IC50: 0.00619 µM
Cc1c(C(=O)[C@H]2[C@H](c3c[nH]c4ccc(Br)cc34)[C@H]3CCCN3[C@]23C(=O)Nc2ccccc23)cnn1-c1ccccc1 — IC50: > 100 µM
O=C(NCCN1CCN(Cc2ccccc2)CC1)c1cc2ccccc2o1 — IC50: 18.5 µM
CC=C1[C@H]2C=C(C)C[C@]1(N)c1cc(C#N)c(=O)[nH]c1C2 — IC50: 33.9 µM
O=C(CNC(=S)NN=Cc1ccc([N+](=O)[O-])cc1)c1ccc(Cl)cc1 — IC50: 340 µM
